Results: ChEMBL document CHEMBL1147227, “Annularins A-H: new polyketide metabolites from the freshwater aquatic fungus Annulatascus triseptatus” (2003)
Activity calls are given as the source filed them. No cut-off for these calls is given here.

Columns and labels:
Bacillus subtilis = assay: Antibacterial activity against Bacillus subtilis ATCC 6051 at 200 ug/disk by standard disk assay; type: functional; details: read-out: IZ
Outline: (§1)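 Paper-disk diffusion assay with 200 µg of test material loaded per disk. Activity was read as the zone of inhibition, recorded in mm.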

Candida albicans = assay: Antifungal activity against Candida albicans ATCC 90029 at 200 ug/disk by standard disk assay; type: functional, organism-based
Staphylococcus aureus = assay: Antibacterial activity against Staphylococcus aureus ATCC 29213 at 200 ug/disk by standard disk assay; type: functional; details: read-out: IZ; outline: as §1
Aspergillus flavus = assay: Antifungal activity against Aspergillus flavus NRRL 6541 at 200 ug/disk by standard disk assay; type: functional, organism-based

Row | Compound | zone of inhibition at 200 µg/disc (Bacillus subtilis) | Activity (Candida albicans) | zone of inhibition at 200 µg/disc (Staphylococcus aureus) | Activity (Aspergillus flavus)
1 | CCC1OC(=O)c2c(OC)cc(=O)oc21 (stereo not drawn) [ANNULARIN F] | 8 mm | inactive | – | –
2 | CCCc1oc(=O)cc(OC)c1CO | 8 mm | inactive | – | –
3 | CC[C@H](O)c1oc(=O)cc(OC)c1CO | 8 mm | inactive | 14 mm | –
4 | CCCc1oc(=O)cc(OC)c1C | – | – | – | inactive
